CHO parental Ca: counter-screen for OX1R antagonists: effect in parental CHO cells | parental CHO-K1, ATP-induced calcium, Fluo-8 fluorescence | 0.63% of 330,000 active | inhibition, % at 5.6 µM;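 active = inhibition above that plate's mean sample inhibition plus 3 SD, cut at about 26% in these data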;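 note: 0% = ATP-challenged DMSO wells and 100% = DMSO wells without ATP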
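Test system: untransfected parental CHO cell line. Compound: one dose, 5.6 µM nominal. Detection: intracellular calcium via Fluo-8 no-wash fluorescent dye. Measure: % inhibition. Benchmarks: ATP-challenged DMSO wells low, unchallenged DMSO wells high.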
GalR3 antagonist: antagonists of human GalR3; HEK293 GalR3-CNG cAMP membrane potential fluorescence; galR3 body fused to GalR1 C-terminus; inhibition, % at 3 µM; 0.44% of 360,000 active;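 active = inhibition above the screen-wide average plus 3 SD, cut at about 13% in these data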;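 note: forskolin and galanin both at EC90 stimulate the cells; cAMP rise reported by CNG channel membrane potential dye signal; 0% = forskolin plus galanin with DMSO and 100% = forskolin alone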
Target sequence (O60755 1-299 limits assumed): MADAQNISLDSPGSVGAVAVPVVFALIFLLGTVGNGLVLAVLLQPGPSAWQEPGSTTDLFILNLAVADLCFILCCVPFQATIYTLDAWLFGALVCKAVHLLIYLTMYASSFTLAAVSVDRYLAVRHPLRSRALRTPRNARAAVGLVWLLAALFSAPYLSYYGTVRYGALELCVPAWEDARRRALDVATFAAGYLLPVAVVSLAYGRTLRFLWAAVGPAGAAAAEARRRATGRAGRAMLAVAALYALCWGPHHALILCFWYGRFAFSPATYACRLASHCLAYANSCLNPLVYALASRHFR
GPR7 antagonist: blocks human GPR7 receptor signaling; P48145; inhibition, % at 4.4 µM; 1.1% of 290,000 active; GPR7-expressing cells, fluorescence antagonist assay; AID 1861; in the data active = inhibition above about 16%, passing the limit was not always enough;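 note: cells stimulated with the agonist NPW; 0% = agonist with vehicle and 100% = vehicle without agonist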
Target sequence (P48145 whole entry, looked up): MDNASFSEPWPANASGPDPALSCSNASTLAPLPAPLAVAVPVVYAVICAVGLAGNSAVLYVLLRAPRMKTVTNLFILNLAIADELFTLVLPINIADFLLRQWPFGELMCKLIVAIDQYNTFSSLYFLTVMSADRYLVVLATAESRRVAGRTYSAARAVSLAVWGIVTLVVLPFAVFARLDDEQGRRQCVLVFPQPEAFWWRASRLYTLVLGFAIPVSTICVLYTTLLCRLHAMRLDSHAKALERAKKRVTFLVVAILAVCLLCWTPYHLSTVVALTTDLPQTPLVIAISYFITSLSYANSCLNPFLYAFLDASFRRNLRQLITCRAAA
OX1R antag-1: blocks the human orexin 1 receptor; AID 434989; 0.43% of 330,000 active; O43613; inhibition, % at 5 µM; CHO/OX1R cells, Fluo-8 calcium fluorescence, orexin A;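 active = inhibition above its plate's threshold, mean inhibition of all tested compounds on the plate plus 3 SD, cut at about 37% in these data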;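 note: 0% = orexin A challenge wells and 100% = SB-334867-A antagonist wells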
OX1R antag-2: antagonists of human orexin 1 receptor (OX1R); OX1R-expressing cells, FRET antagonist read-out; inhibition, % at 6.6 µM; 1.8% of 330,000 active; AID 485270; in the data active = inhibition mostly above about 38%, no sharp cut-off; inactive = mostly below about 40%;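 note: 0% = agonist challenge alone and 100% = reference antagonist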
GPR7 antag conf: human GPR7 antagonism, confirmation assay; 52% of 2,400 active; shares compounds with GPR7 antagonist; GPR7-expressing cells, calcium fluorescence antagonist mode; inhibition, % at 4.4 µM; in the data active = inhibition above about 24%;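 note: stimulated with the GPR7 agonist NPW; 0% = agonist plus vehicle and 100% = vehicle alone without agonist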
MCHR1 antag: counter-screen for GPR7 antagonists: antagonists of human MCHR1; shares compounds with GPR7 antagonist; MCHR1-expressing cells, fluorescence antagonist assay; inhibition, % at 4.4 µM; 62% of 2,400 active; AID 2148; in the data active = inhibition above about 22%;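 note: 0% = vehicle with agonist and 100% = vehicle without agonist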
* = called active by the depositor. Compounds with a hit are over-represented: about 3.1% of the library has one in this group of screens.

Cc1ccccc1OCCNc1cc(N2CC(C)NC(C)C2)ccc1[N+](=O)[O-] (stereo not drawn) was read as CHO parental Ca 19, GPR7 antagonist 39*, OX1R antag-1 -10, OX1R antag-2 9, GPR7 antag conf 53* and MCHR1 antag 67*.
`Clc1ccc(CNC2CCCC2)c(Cl)c1` gave CHO parental Ca -4, GalR3 antagonist -4, GPR7 antagonist 4, OX1R antag-1 0 and OX1R antag-2 13.
O=C(NC1CCCCCCC1)C1c2ccccc2C(=O)N1Cc1cccs1 (stereo not drawn) was read as CHO parental Ca -14, GalR3 antagonist -7, GPR7 antagonist 27*, OX1R antag-1 -27, OX1R antag-2 27, GPR7 antag conf 32* and MCHR1 antag 13.
Screening CC1CN(c2ccc([N+](=O)[O-])c(NCCOc3ccc(Cl)cc3)c2)CC(C)N1 (stereo not drawn) returned GalR3 antagonist -9, GPR7 antagonist 38*, GPR7 antag conf 62* and MCHR1 antag 69*.
`O=C(COc1ccccc1)Nc1nc2cc3c(cc2s1)OCCO3` gave CHO parental Ca 5, GalR3 antagonist -2, GPR7 antagonist -11, OX1R antag-1 2 and OX1R antag-2 14.
Screening CCN(CC)CCNC(=O)c1ccc(NC(=O)c2ccc(-n3cncn3)c([N+](=O)[O-])c2)cc1 returned GalR3 antagonist 0.
`Cc1ccc(Cl)cc1N1CCN(Cc2nnnn2Cc2ccco2)CC1` gave CHO parental Ca -12, GalR3 antagonist -6, GPR7 antagonist -1, OX1R antag-1 -36 and OX1R antag-2 17.
Screening Cc1ccc(C)c(N2CCN(CCCNC(=O)CCC(=O)N3CCOc4ccc(Cl)cc43)CC2)c1 returned CHO parental Ca -12, GalR3 antagonist -12, GPR7 antagonist 29*, OX1R antag-1 -8, OX1R antag-2 -4, GPR7 antag conf 50* and MCHR1 antag 79*.
`CSCCC(NS(=O)(=O)c1ccc(Cl)cc1)C(=O)OCC(=O)N(C(C)C)C(C)C` (stereo not drawn) gave CHO parental Ca -14, GalR3 antagonist -3, GPR7 antagonist 0, OX1R antag-1 -20 and OX1R antag-2 25.
For COc1ccc2cc3cc(C(=O)NCCc4ccc(OC)c(OC)c4)oc3nc2c1 the results were CHO parental Ca -22, GalR3 antagonist -7, GPR7 antagonist -4, OX1R antag-1 -21 and OX1R antag-2 43.
Screening CCN(Cc1ccccc1)C(c1ccccn1)c1nnnn1C(C)(C)CC (stereo not drawn) returned CHO parental Ca -12, GalR3 antagonist -10, GPR7 antagonist 22*, OX1R antag-1 9, OX1R antag-2 15, GPR7 antag conf 25* and MCHR1 antag 56*.
Cc1ccc2c(c1)=C(c1sc(N(C)c3ccc(O)cc3)nc1O)C(=O)N=2 was read as CHO parental Ca 1, GalR3 antagonist -10, GPR7 antagonist -30, OX1R antag-1 -6 and OX1R antag-2 26.
`C=CCN1C(=O)/C(=C\C=C2\N(C)c3ccccc3C2(C)C)SC1=S` gave CHO parental Ca 6, GalR3 antagonist -3, GPR7 antagonist -4, OX1R antag-1 1 and OX1R antag-2 5.
O=C(CSc1nnc(Cc2cccs2)n1Cc1ccco1)Nc1cccc(Cl)c1 was read as CHO parental Ca -12, GalR3 antagonist -8, GPR7 antagonist 21*, OX1R antag-1 -6, OX1R antag-2 36, GPR7 antag conf 25* and MCHR1 antag 33*.
`COCCNC(=O)C1CCCN(C(=O)c2csc3ccccc23)CC1` (stereo not drawn) gave GalR3 antagonist -5.
For O=[N+]([O-])c1ccc(Cl)cc1P(=O)(O)c1cc(Cl)ccc1[N+](=O)[O-] the results were GalR3 antagonist 3.
For NC(=O)CSc1nnc(-c2ccccn2)n1Cc1ccco1 the results were CHO parental Ca -24, GalR3 antagonist -6, GPR7 antagonist -12, OX1R antag-1 -14 and OX1R antag-2 14.
O=C(/C=C(\Nc1cc(Cl)c(F)c(Cl)c1)c1ccccc1)c1ccccc1 was read as GalR3 antagonist -4.
For CC(C)N(C(C)C)S(=O)(=O)c1ccc(N2CCc3ccccc3C2)nc1 the results were CHO parental Ca -25, GalR3 antagonist -9, GPR7 antagonist 21*, OX1R antag-1 -8, OX1R antag-2 22, GPR7 antag conf 16 and MCHR1 antag 63*.
For Clc1ccc(-n2c(SC/C=C/c3ccccc3)nnc2-c2cccnc2)cc1 the results were CHO parental Ca -26, GalR3 antagonist -7, GPR7 antagonist 32*, OX1R antag-1 -16, OX1R antag-2 6, GPR7 antag conf 27* and MCHR1 antag 21.
Cc1ccc(CNC(=O)CSc2ccc(-c3ccccn3)nn2)cc1 was read as CHO parental Ca -2, GalR3 antagonist 4, GPR7 antagonist -5, OX1R antag-1 -5 and OX1R antag-2 9.
O=[N+]([O-])c1c(Nc2cccc(O)c2)cc(Cl)c2nonc12 was read as CHO parental Ca 43*, GalR3 antagonist 7, GPR7 antagonist 35*, OX1R antag-1 47*, OX1R antag-2 94*, GPR7 antag conf 81* and MCHR1 antag 101*.
COc1ccc(-n2c(C)cc(C(=O)CN3C(=O)c4ccccc4C3=O)c2C)cc1 was read as CHO parental Ca -15, GalR3 antagonist 9, GPR7 antagonist -2, OX1R antag-1 -4 and OX1R antag-2 8.
Screening CCOC(=O)C1CCCN(C(=O)c2cnn3c(C(F)(F)F)cc(-c4ccccc4)nc23)C1 (stereo not drawn) returned CHO parental Ca -24, GalR3 antagonist -7, GPR7 antagonist 25*, OX1R antag-1 -19, OX1R antag-2 9, GPR7 antag conf 14 and MCHR1 antag 10.
CC1=NN(C(C#N)c2ccccc2)C(c2ccccc2)C1 (stereo not drawn) was read as CHO parental Ca 0, GalR3 antagonist -5, GPR7 antagonist 37*, OX1R antag-1 -7, OX1R antag-2 7, GPR7 antag conf 5 and MCHR1 antag -2.
For CC(=O)Nc1ccc(Nc2cc(N(C)C)c3nonc3c2[N+](=O)[O-])cc1 the results were GalR3 antagonist -10 and GPR7 antagonist 7.
`COc1ccc(OC)c(CN2C(=O)CSCC2(C)C(=O)NC(C)C)c1` (stereo not drawn) gave GalR3 antagonist -6.
Screening Cc1cccc(S(=O)(=O)NC(=O)C2(C)CCN2C(=O)c2ccccc2)c1 (stereo not drawn) returned GalR3 antagonist -5.
COc1cc(C2c3sc(=O)[nH]c3SC3C4CCC(C4)C23)ccc1O (stereo not drawn) was read as CHO parental Ca -19, GalR3 antagonist -10, GPR7 antagonist 27*, OX1R antag-1 -17, OX1R antag-2 12, GPR7 antag conf -18 and MCHR1 antag 15.
